# Source: ChEMBL document CHEMBL1811809, “Design, synthesis and in vitro drug release investigation of new potential 5-FU prodrugs” (Eur J Med Chem, 2011)
# Legend:
# PA-1 = assay: Antiproliferative activity against human PA1 cells after 48 hrs by resazurin reduction test; assay type: functional, cell-based; details: PA-1, 48 h
# Procedure, shortened: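 MCF 7 and PA 1 cells were kept as monolayers in MEM with 10% fetal calf serum, 1 mM pyruvate, vitamins, non-essential amino acids and gentamicin, at 37 °C and 5% CO₂. Cells were seeded at 5 × 10³ per well, left 16 h, then exposed continuously for 48 h; DMSO was 0.5% (v/v). Resazurin in serum- and phenol red-free MEM was added for 1 h at 37 °C, fluorescence read at ex 530/em 590 nm, and IC₅₀ taken from blank-corrected percent-of-control curves.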
# [1] = Antiproliferative activity against human fibroblasts after 48 hrs by resazurin reduction test; assay type: cell-based; details: Fibroblast
# MCF7 = assay: Antiproliferative activity against human MCF7 cells after 48 hrs by resazurin reduction test; assay type: functional, cell-based; details: MCF7, 48 h
# Procedure, shortened: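 MCF 7 and PA 1 cells were kept as monolayers in MEM with 10% fetal calf serum, 1 mM pyruvate, vitamins, non-essential amino acids and gentamicin, at 37 °C and 5% CO₂. Cells were seeded at 5 × 10³ per well, left 16 h, then exposed continuously for 48 h; DMSO was 0.5% (v/v).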
# [2] = Stability of the compound assessed as degradation half life in presence of plasma at 37 degC by HPLC analysis; assay type: ADME, cell-free
# Procedure, shortened: (§1)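 Each compound came from a 10 mM stock in methanol or methanol/acetonitrile 85:15, diluted 1:10 into PBS, MEM or human plasma and held at 37 ± 2 °C. Aliquots taken over time were quenched with equal-volume 10 mM ammonium formate pH 3, centrifuged, filtered, diluted 3:10 and run on gradient HPLC-UV (ammonium formate pH 3/acetonitrile; 264/258 nm). Half-lives came from log concentration versus time plots, usually in triplicate.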
# [3] = Stability of the compound in MEM assessed as degradation half life at 37 degC by HPLC analysis; assay type: physicochemical; procedure, shortened: as §1
# [4] = Stability of the compound in PBS buffer assessed as degradation half life at 37 degC by HPLC analysis; assay type: physicochemical; procedure, shortened: as §1
Structure (SMILES),IC50 (PA-1) [µM],IC50 [1] [µM],IC50 (MCF7) [µM],half-life [2] [min],half-life [3] [min],half-life [4] [min]
CC(=O)OC[C@H]1O[C@@H](n2cc(F)c(=O)[nH]c2=O)[C@H](F)[C@@H](OC(C)=O)[C@@H]1OC(C)=O,> 50,> 50,> 50,–,–,–
CC(=O)OC[C@H]1O[C@@H](NC(=O)Cn2cc(F)c(=O)[nH]c2=O)[C@H](F)[C@@H](OC(C)=O)[C@@H]1OC(C)=O,> 50,> 50,> 50,–,–,–
CC(=O)OC[C@H]1O[C@@H](NC(=O)CNC(=O)n2cc(F)c(=O)[nH]c2=O)[C@H](F)[C@@H](OC(C)=O)[C@@H]1OC(C)=O,3,6.4,11,6,2,3
CC(=O)OC[C@H]1O[C@@H](NC(=O)CCCNC(=O)n2cc(F)c(=O)[nH]c2=O)[C@H](F)[C@@H](OC(C)=O)[C@@H]1OC(C)=O,6,15,23,10,6,8
CC(=O)OC[C@H]1O[C@@H](NC(=O)CCCCCNC(=O)n2cc(F)c(=O)[nH]c2=O)[C@H](F)[C@@H](OC(C)=O)[C@@H]1OC(C)=O,4,5,8.1,17,8,11
CC(=O)OC[C@H]1O[C@@H](NC(=O)CCCN(C)C(=O)n2cc(F)c(=O)[nH]c2=O)[C@H](F)[C@@H](OC(C)=O)[C@@H]1OC(C)=O,> 50,> 50,> 50,–,–,–
CC(=O)OC[C@H]1O[C@@H](Oc2ccc(N(C)C(=O)n3cc(F)c(=O)[nH]c3=O)cc2)[C@H](F)[C@@H](OC(C)=O)[C@@H]1OC(C)=O,> 50,> 50,> 50,–,–,–
O=c1[nH]cc(F)c(=O)[nH]1 [FLUOROURACIL],5,11,–,–,–,–
